Measured values from ChEMBL document CHEMBL5678799 (Biochem J, 2009).
Activity calls are given as the source filed them. The rule behind the calls is not given here.

How the values were obtained:
[1] = molecular target: T1, mTORC1 (Homo sapiens) (UniProt P42345+Q8N122+Q9BVC4); conditions: HEK293, dose 30-1000 nM, time 30.0 min
[2] = molecular target: Glycogen synthase kinase-3 beta (Homo sapiens) (UniProt P49841); assay: Inhibition of recombinant human His6-tagged GSK3beta (2 to 420 residues) expressed in baculovirus infected Sf21 cells assessed as remaining activity at 10 uM using phospho-GS2 peptide as substrate incubated for 30 mins in presence of [gamma-33P]ATP by filter binding method relative to control
Summary of the method: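 Radiometric kinase panel run robotically at 21 °C for 30 min, linear in time and enzyme. […] Activity expressed as percentage of control without inhibitor; triplicate determinations.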

[3] = molecular target: Protein kinase C alpha type (Homo sapiens) (UniProt P17252); assay: Inhibition of recombinant human N-terminal His6-tagged PKCalpha (1 to 672 residues) expressed in baculovirus infected Sf21 cells assessed as remaining activity at 1 uM using Histone H1 as substrate incubated for 30 mins in presence of [gamma-33P]ATP by filter binding method relative to control
[4] = molecular target: Mitogen-activated protein kinase 12 (Homo sapiens) (UniProt P53778); assay: (§1) Inhibition of recombinant human N-terminal GST-tagged P38gamma (1 to 367 residues) expressed in Escherichia coli assessed as remaining activity at 10 uM using MBP as substrate incubated for 30 mins in presence of [gamma-33P]ATP by filter binding method relative to control
Summary of the method: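 Radiometric kinase panel run robotically at room temperature (21 °C) for 30 min, linear in time and enzyme. […] Activity is expressed as percent of control without compound, from triplicate determinations ± S.D.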

[5] = molecular target: Serine/threonine-protein kinase pim-3 (Homo sapiens) (UniProt Q86V86); assay: Inhibition of recombinant human N-terminal His6-tagged PIM3 (2 to 326 residues) expressed in baculovirus infected Sf21 cells assessed as remaining activity at 1 uM using RSRHSSYPAGT as substrate incubated for 30 mins in presence of [gamma-33P]ATP by filter binding method relative to control
[6] = molecular target: CDK2/Cyclin A2 (Homo sapiens) (UniProt P24941+P20248); assay: as §1, with “CDK2 (2” for “P38gamma (1”, “298 residues)/N-terminal GST-tagged Cyclin A2 (171 to 432” for “367”, “YSPTSPSYSPTSPSYSPTSPKKK” for “MBP”
Summary of the method: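 Incubations ran robotically for 30 min at room temperature (21 °C) under linear conditions. Results are percent activity remaining versus controls without compound, as the mean of triplicates ± S.D.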

[7] = molecular target: Serine/threonine-protein kinase mTOR (Mus musculus) (UniProt Q9JLN9); assay: Inhibition of mTOR in MEF cells assessed as reduction in 4E-BP1 phosphorylation at S65 residues at 1 uM incubated for 30 mins by immunoblot analysis; assay type: cell-based
Summary of the method: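 HEK-293 cells or MEFs cultured in 10% serum and treated 30 min with inhibitor. Lysed in Tris lysis buffer. Lysates immunoblotted for 4E-BP1 phosphorylated at Thr37/Thr46 and Ser65, with mobility shift noted. Three experiments.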

[8] = molecular target: Serine/threonine-protein kinase N2 (Homo sapiens) (UniProt Q16513); assay: Inhibition of recombinant N-terminal His6/FLAG-tagged human PRK2 (501 to 984 residues) expressed in baculovirus infected Sf21 cells assessed as remaining activity at 10 uM using S6 peptide as substrate incubated for 30 mins in presence of [gamma-33P]ATP by filter binding method relative to control
Summary of the method: (§2)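 Kinase panel run robotically at 21 °C for 30 min, linear in time and enzyme. […] Compound tested at 1 or 10 µM. Activity given as percentage of incubations without compound, mean of triplicates ± S.D.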

[9] = molecular target: Dual specificity mitogen-activated protein kinase kinase 1 (Homo sapiens) (UniProt Q02750); assay: Inhibition of recombinant human MKK1 (2 to 393 residues) expressed in Escherichia coli assessed as remaining activity at 10 uM using MBP as substrate incubated for 30 mins in presence of [gamma-33P]ATP by filter binding method relative to control
Summary of the method: as §2

[10] = molecular target: Mitogen-activated protein kinase; ERK1/ERK2 (Homo sapiens) (UniProt P27361+P28482); assay: Inhibition of ERK1/2 in serum starved/PMA-stimulated HEK293 cells assessed as reduction in RSK phosphorylation at T573 residues at 1 uM incubated for 30 mins by immunoblot analysis; assay type: cell-based
[11] = test system: HEK293; assay: Inhibition of PI3K in serum starved HEK293 cells expressing GST-tagged-AKT1 S473D mutant assessed as reduction in IGF1-stimulated AKT1 phosphorylation at Thr308 residue at 100 to 1000 nM incubated for 20 mins by immunoblot analysis; assay type: cell-based; conditions: Homo sapiens, dose 100-1000 nM
Summary of the method: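 HEK-293 cells transfected with wild-type or S473D GST–Akt1. At 24 h, serum-starved 16 h, pretreated 30 min with inhibitor, then stimulated with IGF-1 for 20 min. Lysates immunoblotted for Thr308 phosphorylation. Three separate experiments.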

[12] = molecular target: T1, mTORC1 (Homo sapiens); conditions: HEK293, dose 30-1000 nM, time 30.0 min; remark: listed apart in the source
[13] = molecular target: Inhibitor of nuclear factor kappa-B kinase subunit epsilon (Homo sapiens) (UniProt Q14164); assay: Inhibition of recombinant human N-terminal GST-tagged IKKepsilon (1 to 716 residues) expressed in baculovirus infected Sf21 cells assessed as remaining activity at 1 uM using MBP as substrate incubated for 30 mins in presence of [gamma-33P]ATP by filter binding method relative to control
Summary of the method: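 Incubation was 30 min at room temperature (21 °C) under conditions linear with time and enzyme amount. Activity is reported as percent of control lacking compound, triplicate mean ± S.D.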

[14] = molecular target: Serine/threonine-protein kinase D1 (Homo sapiens) (UniProt Q15139); assay: Inhibition of recombinant human N-terminal His6-tagged PKD1 (2 to 912 residues) expressed in baculovirus infected Sf21 cells assessed as remaining activity at 10 uM using KKLNRTLSVA as substrate incubated for 30 mins in presence of [gamma-33P]ATP by filter binding method relative to control
[15] = molecular target: T1, mTORC1 (Homo sapiens); conditions: HEK293, dose 100-300 nM, time 30.0 min
[16] = test system: MEF; assay: Inhibition of mTORC2 in serum starved mLST8 knockout MEF cells assessed as reduction IGF1-stimulated AKT phosphorylation at Thr308 residue at 100 to 1000 nM incubated for 20 mins by immunoblot analysis; assay type: cell-based; conditions: Mus musculus, dose 100-1000 nM
Summary of the method: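 Serum withdrawn 16 h. Inhibitor or vehicle given 30 min before stimulation with 50 ng/ml IGF-1 for 20 min. Lysed in Tris lysis buffer and immunoblotted for Akt Thr308 phosphorylation with ECL detection. Applies to HEK-293 and to wild-type, Rictor, Sin1 or mLST8 knockout MEFs. Three independent experiments.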

T1 sequence (Q8N122 whole entry, looked up, other chains not shown, the tested form may be a part): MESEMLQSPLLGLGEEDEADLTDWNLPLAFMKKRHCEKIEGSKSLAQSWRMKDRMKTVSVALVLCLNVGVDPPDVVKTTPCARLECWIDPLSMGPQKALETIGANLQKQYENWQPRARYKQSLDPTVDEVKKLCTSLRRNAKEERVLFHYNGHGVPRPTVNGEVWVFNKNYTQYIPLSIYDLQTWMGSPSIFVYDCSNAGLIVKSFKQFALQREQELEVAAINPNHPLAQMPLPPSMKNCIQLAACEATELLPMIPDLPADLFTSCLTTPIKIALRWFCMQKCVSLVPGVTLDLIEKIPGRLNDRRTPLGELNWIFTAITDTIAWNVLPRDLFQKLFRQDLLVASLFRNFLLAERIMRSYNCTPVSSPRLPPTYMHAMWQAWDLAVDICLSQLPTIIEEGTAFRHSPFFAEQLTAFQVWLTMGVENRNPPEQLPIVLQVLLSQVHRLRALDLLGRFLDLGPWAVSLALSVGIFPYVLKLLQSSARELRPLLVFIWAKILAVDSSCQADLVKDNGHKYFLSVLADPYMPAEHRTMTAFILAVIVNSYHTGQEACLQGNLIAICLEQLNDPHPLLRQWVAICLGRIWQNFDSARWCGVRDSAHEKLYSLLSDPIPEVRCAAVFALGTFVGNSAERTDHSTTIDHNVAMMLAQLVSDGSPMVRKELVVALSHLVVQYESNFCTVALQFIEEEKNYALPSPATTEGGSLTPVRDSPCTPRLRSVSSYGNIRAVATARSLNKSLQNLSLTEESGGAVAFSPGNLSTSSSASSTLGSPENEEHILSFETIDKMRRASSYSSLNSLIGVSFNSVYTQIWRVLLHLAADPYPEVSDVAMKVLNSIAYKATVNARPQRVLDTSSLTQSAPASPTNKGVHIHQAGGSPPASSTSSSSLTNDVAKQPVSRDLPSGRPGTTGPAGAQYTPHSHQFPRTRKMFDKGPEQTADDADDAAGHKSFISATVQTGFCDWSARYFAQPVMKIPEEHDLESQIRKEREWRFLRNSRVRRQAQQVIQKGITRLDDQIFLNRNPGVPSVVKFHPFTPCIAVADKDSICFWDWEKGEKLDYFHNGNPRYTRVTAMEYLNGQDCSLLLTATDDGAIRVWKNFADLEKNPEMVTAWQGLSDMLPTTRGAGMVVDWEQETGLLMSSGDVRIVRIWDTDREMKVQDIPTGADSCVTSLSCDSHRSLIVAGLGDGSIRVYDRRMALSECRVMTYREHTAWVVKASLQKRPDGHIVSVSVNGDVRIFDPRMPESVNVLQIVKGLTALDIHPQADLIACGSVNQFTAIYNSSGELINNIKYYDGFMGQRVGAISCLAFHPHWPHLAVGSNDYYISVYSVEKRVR
T1 sequence (Q9BVC4 whole entry, looked up, other chains not shown, the tested form may be a part): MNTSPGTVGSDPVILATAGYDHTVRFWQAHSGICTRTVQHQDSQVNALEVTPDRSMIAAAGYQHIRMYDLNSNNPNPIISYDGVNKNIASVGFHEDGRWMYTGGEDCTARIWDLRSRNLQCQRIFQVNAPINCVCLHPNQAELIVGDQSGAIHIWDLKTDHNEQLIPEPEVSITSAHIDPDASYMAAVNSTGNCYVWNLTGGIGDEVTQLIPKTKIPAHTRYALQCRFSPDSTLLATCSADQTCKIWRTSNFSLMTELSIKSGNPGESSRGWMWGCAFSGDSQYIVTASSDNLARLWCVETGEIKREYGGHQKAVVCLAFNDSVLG
Sequence of Mitogen-activated protein kinase; ERK1/ERK2 (Homo sapiens) (P27361 whole entry, looked up): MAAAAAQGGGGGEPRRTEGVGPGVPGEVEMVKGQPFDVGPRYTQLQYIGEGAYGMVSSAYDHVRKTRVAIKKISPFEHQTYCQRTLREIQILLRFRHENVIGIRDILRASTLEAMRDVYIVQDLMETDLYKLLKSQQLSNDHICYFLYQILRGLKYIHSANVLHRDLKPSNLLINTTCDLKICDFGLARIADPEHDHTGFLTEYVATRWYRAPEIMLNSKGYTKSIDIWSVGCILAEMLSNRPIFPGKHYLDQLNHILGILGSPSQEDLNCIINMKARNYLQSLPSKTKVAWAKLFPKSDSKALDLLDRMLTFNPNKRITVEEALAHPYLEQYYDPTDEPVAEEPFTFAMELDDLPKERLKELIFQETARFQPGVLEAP
Sequence of Mitogen-activated protein kinase; ERK1/ERK2 (Homo sapiens) (P28482 whole entry, looked up): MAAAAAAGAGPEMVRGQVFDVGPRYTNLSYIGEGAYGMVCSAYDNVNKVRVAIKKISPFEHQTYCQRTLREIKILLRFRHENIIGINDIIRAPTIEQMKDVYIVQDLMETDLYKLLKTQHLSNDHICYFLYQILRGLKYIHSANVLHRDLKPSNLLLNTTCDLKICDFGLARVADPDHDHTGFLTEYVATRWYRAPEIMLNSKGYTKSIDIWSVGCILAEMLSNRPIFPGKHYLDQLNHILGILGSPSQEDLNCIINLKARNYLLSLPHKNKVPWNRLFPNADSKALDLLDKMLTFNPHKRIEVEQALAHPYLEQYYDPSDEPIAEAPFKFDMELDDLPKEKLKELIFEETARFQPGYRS
Sequence of Dual specificity mitogen-activated protein kinase kinase 1 (Homo sapiens) (Q02750 whole entry, the tested form may be a part): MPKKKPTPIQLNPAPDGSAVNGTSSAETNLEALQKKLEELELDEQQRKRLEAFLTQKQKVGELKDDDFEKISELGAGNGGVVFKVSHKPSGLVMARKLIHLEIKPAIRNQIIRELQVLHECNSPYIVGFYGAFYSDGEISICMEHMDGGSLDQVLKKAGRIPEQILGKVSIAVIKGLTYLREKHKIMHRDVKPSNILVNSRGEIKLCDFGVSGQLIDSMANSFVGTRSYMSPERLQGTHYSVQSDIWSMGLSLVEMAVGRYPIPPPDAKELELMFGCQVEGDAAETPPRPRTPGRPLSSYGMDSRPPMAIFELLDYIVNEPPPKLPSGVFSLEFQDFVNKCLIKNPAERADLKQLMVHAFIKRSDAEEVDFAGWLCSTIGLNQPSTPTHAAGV
Sequence of Serine/threonine-protein kinase N2 (Homo sapiens) (Q16513 whole entry, looked up, the tested form may be a part): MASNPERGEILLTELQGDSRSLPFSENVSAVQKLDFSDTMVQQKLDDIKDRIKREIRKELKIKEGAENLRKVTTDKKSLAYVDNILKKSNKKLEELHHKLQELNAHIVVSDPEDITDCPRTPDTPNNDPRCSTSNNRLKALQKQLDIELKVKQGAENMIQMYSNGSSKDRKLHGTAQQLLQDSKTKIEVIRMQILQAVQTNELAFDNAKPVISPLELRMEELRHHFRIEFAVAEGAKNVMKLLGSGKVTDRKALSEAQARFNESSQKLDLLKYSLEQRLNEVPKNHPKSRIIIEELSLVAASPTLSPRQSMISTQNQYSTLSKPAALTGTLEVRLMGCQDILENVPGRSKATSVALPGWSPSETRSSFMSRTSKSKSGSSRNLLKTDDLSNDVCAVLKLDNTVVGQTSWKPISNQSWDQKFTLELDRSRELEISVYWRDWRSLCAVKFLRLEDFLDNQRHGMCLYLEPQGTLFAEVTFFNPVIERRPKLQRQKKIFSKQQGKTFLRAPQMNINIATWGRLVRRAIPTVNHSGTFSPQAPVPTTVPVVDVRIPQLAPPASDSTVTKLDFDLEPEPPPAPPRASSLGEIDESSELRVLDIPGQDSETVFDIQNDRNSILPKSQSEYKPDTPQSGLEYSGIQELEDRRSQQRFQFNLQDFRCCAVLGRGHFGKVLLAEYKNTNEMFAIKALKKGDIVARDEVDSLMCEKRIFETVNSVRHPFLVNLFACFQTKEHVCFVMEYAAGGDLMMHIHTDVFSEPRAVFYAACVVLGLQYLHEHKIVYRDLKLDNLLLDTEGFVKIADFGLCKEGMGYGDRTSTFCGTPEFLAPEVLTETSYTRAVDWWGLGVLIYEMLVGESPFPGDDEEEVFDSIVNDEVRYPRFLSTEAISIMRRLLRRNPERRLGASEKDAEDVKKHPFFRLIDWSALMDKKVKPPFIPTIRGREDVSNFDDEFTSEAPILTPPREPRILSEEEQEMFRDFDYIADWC
Sequence of Glycogen synthase kinase-3 beta (Homo sapiens) (P49841 whole entry, looked up, the tested form may be a part): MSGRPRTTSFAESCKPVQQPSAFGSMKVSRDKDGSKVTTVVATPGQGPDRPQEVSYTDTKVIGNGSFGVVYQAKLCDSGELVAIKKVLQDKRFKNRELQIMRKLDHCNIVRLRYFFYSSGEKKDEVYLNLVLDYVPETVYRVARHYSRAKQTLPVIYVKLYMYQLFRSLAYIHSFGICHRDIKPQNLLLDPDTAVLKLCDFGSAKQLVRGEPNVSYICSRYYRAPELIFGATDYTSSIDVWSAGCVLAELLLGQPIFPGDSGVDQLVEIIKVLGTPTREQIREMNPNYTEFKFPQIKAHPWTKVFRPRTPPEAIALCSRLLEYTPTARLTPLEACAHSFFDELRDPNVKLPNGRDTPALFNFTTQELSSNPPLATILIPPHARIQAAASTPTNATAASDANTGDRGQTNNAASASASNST

COc1ccc(-c2ccc3c(N4CCOCC4)nc(N4C[C@@H](C)O[C@@H](C)C4)nc3n2)cc1CO [Ku-0063794]
inhibition [1]: Active
Activity [2]: 91%
Activity [3]: 106%
Activity [4]: 91%
Activity [5]: 114%
Activity [6]: 90%
inhibition [7]: Active
Activity [8]: 105%
Activity [9]: 43%
inhibition [10]: inactive
inhibition [11]: inactive
inhibition [12]: Dose-Dependent Effect
Activity [13]: 99%
Activity [14]: 101%
inhibition [15]: 100%
inhibition [16]: Active
